Source: ChEMBL document CHEMBL2440078, “Synthesis and biological evaluation of novel C-aryl d-glucofuranosides as sodium-dependent glucose co-transporter 2 inhibitors” (Bioorg Med Chem, 2013)

Target: T1, Sodium/glucose cotransporter 2 (Homo sapiens, UniProt P31639)
T1 sequence (P31639 whole entry): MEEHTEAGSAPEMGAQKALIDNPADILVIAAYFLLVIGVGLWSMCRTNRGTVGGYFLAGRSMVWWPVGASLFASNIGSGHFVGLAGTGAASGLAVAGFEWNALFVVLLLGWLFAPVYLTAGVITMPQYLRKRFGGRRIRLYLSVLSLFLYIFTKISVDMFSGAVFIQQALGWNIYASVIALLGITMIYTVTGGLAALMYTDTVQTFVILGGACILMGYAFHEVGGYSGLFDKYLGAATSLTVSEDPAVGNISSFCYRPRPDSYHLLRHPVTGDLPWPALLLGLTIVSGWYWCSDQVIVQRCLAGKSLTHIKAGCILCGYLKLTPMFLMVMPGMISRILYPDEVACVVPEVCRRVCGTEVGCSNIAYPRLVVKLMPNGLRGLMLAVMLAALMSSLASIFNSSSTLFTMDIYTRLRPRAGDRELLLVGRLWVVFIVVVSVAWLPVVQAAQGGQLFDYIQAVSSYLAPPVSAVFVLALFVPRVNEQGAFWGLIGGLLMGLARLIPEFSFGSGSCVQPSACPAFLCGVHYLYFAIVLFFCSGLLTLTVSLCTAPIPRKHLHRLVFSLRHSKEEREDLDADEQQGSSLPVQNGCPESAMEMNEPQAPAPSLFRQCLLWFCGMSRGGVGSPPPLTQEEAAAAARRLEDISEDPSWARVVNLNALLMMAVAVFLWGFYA
Assay: Inhibition of human SGLT2 expressed in CHO-K1 cells assessed as inhibition of [14C]-AMG uptake up to 120 mins by scintillation counting method
Assay type: cell-based
In short: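 Uptake of 3 µM [¹⁴C]-AMG ± inhibitor at 37 °C, stopped with ice-cold KRH. Cells lysed in 0.1% SDS 24 h, then counted. Inhibition vs DMSO-only wells. EC₅₀ from sigmoidal fit, mean of ≥3 determinations.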

## CCOc1ccc(Cc2cc([C@@H]3O[C@H]([C@H](O)CO)[C@H](O)[C@H]3O)ccc2C)cc1
  EC50: 34 µM

## Cc1ccc([C@@H]2O[C@H]([C@H](O)CO)[C@H](O)[C@H]2O)cc1Cc1ccc(C(C)C)cc1
  EC50: 11 µM

## CCc1ccc(Cc2cc([C@@H]3O[C@H]([C@H](O)CO)[C@H](O)[C@H]3O)ccc2C)cc1
  EC50: 2.5 µM

## CCOc1ccc(Cc2cc([C@@H]3O[C@H]([C@H](O)CO)[C@H](O)[C@H]3O)c(OC)cc2Cl)cc1
  EC50: 46 µM

## COc1cc(Cl)c(Cc2ccc(C(C)C)cc2)cc1[C@@H]1O[C@H]([C@H](O)CO)[C@H](O)[C@H]1O
  EC50: 21 µM

## CCc1ccc(Cc2cc([C@@H]3O[C@H]([C@H](O)CO)[C@H](O)[C@H]3O)c(OC)cc2Cl)cc1
  EC50: 0.62 µM

## COc1ccc(Cc2cc([C@@H]3O[C@H]([C@H](O)CO)[C@H](O)[C@H]3O)ccc2Cl)cc1
  EC50: 35 µM

## COc1cccc(Cc2cc([C@@H]3O[C@H]([C@H](O)CO)[C@H](O)[C@H]3O)ccc2Cl)c1
  EC50: > 50 µM

## COc1ccccc1Cc1cc([C@@H]2O[C@H]([C@H](O)CO)[C@H](O)[C@H]2O)ccc1Cl
  EC50: > 50 µM

## OC[C@@H](O)[C@H]1O[C@@H](c2ccc(Cl)c(Cc3ccc(F)cc3)c2)[C@H](O)[C@H]1O
  EC50: > 50 µM

## CSc1ccc(Cc2cc([C@@H]3O[C@H]([C@H](O)CO)[C@H](O)[C@H]3O)ccc2Cl)cc1
  EC50: 3.7 µM

## OC[C@@H](O)[C@H]1O[C@@H](c2ccc(Cl)c(Cc3ccc(Oc4ccccc4)cc3)c2)[C@H](O)[C@H]1O
  EC50: > 50 µM

## COc1ccc2cc(Cc3cc([C@@H]4O[C@H]([C@H](O)CO)[C@H](O)[C@H]4O)ccc3Cl)ccc2c1
  EC50: 5.1 µM

## OC[C@@H](O)[C@H]1O[C@@H](c2ccc(Cl)c(Cc3ccc4c(c3)OCO4)c2)[C@H](O)[C@H]1O
  EC50: > 50 µM

## CCOc1ccc(Cc2cc([C@@H]3O[C@H]([C@H](O)CO)[C@H](O)[C@H]3O)ccc2Cl)cc1
  EC50: > 50 µM

## CC(C)c1ccc(Cc2cc([C@@H]3O[C@H]([C@H](O)CO)[C@H](O)[C@H]3O)ccc2Cl)cc1
  EC50: 33 µM
